Values belong to the molecule of their own block, whether it stands above or below them.
Key:
Streptomyces coelicolor [1] = assay: Inhibition of Ca(2+))/phosphatidylserine/diacylglycerol-dependent aph8 phosphorylation in Streptomyces coelicolor cell lysate assessed as [32Pi] incorporation into aph8 at 500 nM by microplate scintillation counter relative to control; set-up: scale not given: the % may be the effect or the level left
How it was run: (§1)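 Radiometric in vitro assay of actinobacterial protein kinases. Kinases incubated under standard conditions with [γ-³²P]ATP and aphVIII as substrate, with or without modulators or inhibitors. Read-out was incorporation of the γ-phosphoryl residue into aphVIII.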

Streptomyces coelicolor [2] = assay: Inhibition of aph8-induced kanamycin phosphorylation in Streptomyces coelicolor cell lysate assessed as [32Pi] incorporation into kanamycin at 10 uM by microplate scintillation counter relative to control; set-up: scale not given: the % may be the effect or the level left
Streptomyces lividans [3] = assay: Inhibition of aph8 positive Streptomyces lividans at 25 uM after 20 hrs by paper disk method; type: functional; details: read-out: IZ
How it was run: (§2)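 Test culture was Streptomyces lividans carrying plasmid pSU23 with the aphVIII gene, whose kanamycin-inactivating activity depends on Ser/Thr kinase phosphorylation. Paper disks (7 mm) held kanamycin (5 µg/disk) plus test compound at subtoxic amounts, about half the minimal growth-inhibitory dose. Disks went on plates of log-phase cells at 28 °C for 20 h. Read-out was lysis zone diameter.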

Streptomyces lividans [4] = assay: Inhibition of aph8 positive Streptomyces lividans at 50 uM after 20 hrs by paper disk method; type: functional; details: read-out: IZ; how it was run: as §2
Streptomyces lividans [5] = assay: Inhibition of aph8 positive Streptomyces lividans at 100 uM after 20 hrs by paper disk method; type: functional; details: read-out: IZ; how it was run: as §2
Streptomyces lividans [6] = assay: Inhibition of aph8 positive Streptomyces lividans at 200 uM after 20 hrs by paper disk method; type: functional; details: read-out: IZ; how it was run: as §2
Streptomyces lividans [7] = assay: Inhibition of aph8 positive Streptomyces lividans at 400 uM after 20 hrs by paper disk method; type: functional; details: read-out: IZ; how it was run: as §2
[8] = molecular target: T1, Cyclin-dependent kinase 2 (Homo sapiens, UniProt P24941); assay: Inhibition of human CDK2/Cyc2
Streptomyces coelicolor [9] = assay: Inhibition of Ca(2+)/Calmodulin-dependent aph8 phosphorylation in Streptomyces coelicolor cell lysate assessed as [32Pi] incorporation into aph8 at 500 nM by microplate scintillation counter relative to control; set-up: scale not given: the % may be the effect or the level left; how it was run: as §1
[10] = molecular target: T1, Cyclin-dependent kinase 2; assay: Inhibition of human CDK2/CycA
[11] = molecular target: T2, NUAK family SNF1-like kinase 1 (Homo sapiens, UniProt O60285); assay: Inhibition of human ARK5
T2 sequence (O60285 whole entry): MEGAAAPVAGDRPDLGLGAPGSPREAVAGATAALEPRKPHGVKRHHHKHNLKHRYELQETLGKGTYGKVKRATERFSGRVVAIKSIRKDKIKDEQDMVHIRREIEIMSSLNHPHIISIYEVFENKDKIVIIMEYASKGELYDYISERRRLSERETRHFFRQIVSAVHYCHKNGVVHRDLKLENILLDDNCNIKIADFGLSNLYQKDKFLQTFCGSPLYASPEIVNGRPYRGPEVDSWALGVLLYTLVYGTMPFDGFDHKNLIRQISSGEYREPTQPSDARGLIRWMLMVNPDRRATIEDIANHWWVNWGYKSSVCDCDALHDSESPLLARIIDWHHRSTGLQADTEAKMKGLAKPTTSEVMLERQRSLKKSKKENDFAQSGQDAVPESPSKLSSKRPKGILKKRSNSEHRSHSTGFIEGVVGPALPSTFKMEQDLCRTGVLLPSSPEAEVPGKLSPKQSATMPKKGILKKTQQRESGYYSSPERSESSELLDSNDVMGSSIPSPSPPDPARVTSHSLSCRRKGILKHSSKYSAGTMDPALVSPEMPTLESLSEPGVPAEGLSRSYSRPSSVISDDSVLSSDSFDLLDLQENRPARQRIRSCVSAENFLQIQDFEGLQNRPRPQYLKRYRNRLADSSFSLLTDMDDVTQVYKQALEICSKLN

[12] = molecular target: Serine/threonine-protein kinase B-raf (Homo sapiens, UniProt P15056, V600E); assay: Inhibition of human B-RAF-V600E mutant
Sequence of Serine/threonine-protein kinase B-raf (P15056 2-766 V600E limits assumed): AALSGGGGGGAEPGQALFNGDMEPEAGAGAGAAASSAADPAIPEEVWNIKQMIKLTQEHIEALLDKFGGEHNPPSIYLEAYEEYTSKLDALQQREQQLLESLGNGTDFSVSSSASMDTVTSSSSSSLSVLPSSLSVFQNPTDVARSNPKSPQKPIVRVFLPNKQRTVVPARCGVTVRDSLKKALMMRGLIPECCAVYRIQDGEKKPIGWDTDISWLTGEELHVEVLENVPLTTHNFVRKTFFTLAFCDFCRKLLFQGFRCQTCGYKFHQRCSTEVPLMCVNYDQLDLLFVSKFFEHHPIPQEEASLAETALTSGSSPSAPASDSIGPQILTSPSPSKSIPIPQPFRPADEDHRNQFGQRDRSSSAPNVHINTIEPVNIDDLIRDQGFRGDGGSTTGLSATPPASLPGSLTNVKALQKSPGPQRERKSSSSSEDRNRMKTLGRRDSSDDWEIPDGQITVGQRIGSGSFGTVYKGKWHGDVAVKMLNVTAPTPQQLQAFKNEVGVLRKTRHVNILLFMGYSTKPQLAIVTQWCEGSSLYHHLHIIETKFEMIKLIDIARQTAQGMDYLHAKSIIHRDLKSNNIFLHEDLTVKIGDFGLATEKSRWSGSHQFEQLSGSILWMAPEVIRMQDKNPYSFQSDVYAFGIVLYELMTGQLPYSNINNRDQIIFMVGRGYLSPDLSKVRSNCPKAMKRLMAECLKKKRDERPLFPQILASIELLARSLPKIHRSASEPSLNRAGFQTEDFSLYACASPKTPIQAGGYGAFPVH

[13] = molecular target: Cyclin-dependent kinase 4/cyclin D1 (Homo sapiens, UniProt P11802); assay: Inhibition of human CDK4/CycD1; type: protein-complex assay
Sequence of Cyclin-dependent kinase 4/cyclin D1 (P11802 whole entry): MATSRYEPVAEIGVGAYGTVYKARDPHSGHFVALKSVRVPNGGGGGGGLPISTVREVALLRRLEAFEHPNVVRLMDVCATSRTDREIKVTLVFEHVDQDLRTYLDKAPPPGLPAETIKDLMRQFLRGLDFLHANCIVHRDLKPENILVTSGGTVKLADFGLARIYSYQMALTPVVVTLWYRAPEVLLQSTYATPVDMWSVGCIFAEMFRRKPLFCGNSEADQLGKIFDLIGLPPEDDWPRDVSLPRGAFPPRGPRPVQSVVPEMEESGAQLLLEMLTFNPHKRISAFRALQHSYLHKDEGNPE
Sequence of Cyclin-dependent kinase 4/cyclin D1 (P24385 whole entry, further chain): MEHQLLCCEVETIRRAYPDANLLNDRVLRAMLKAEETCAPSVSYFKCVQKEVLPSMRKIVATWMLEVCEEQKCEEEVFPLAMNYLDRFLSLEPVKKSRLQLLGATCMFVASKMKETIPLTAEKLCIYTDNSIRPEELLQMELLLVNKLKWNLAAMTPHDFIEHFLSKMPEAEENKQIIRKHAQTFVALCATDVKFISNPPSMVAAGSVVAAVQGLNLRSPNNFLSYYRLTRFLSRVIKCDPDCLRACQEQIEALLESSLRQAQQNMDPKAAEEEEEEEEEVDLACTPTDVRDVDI

Insulin receptor = Insulin receptor (Homo sapiens, UniProt P06213); assay: Inhibition of human INSR
Sequence of Insulin receptor (P06213 28-758 limits assumed): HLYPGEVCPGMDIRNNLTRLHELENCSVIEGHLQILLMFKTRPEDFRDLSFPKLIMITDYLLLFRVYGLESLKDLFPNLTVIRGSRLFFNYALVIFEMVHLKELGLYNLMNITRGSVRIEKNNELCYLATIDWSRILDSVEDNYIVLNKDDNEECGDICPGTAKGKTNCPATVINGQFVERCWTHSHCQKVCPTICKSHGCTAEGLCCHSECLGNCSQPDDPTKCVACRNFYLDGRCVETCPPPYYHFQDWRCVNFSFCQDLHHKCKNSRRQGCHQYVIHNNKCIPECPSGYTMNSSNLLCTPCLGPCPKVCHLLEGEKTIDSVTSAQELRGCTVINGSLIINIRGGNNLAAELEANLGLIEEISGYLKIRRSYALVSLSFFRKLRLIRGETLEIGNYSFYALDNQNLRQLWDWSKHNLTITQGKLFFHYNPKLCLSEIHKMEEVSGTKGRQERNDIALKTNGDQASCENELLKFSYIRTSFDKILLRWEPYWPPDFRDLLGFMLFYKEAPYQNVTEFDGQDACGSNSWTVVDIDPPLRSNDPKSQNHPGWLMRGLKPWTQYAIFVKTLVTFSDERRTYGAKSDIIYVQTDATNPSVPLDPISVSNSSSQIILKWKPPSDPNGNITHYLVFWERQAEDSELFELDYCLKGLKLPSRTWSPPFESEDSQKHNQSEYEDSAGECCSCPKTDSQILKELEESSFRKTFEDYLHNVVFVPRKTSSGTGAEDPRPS
Sequence of Insulin receptor (P06213 763-1382 limits assumed): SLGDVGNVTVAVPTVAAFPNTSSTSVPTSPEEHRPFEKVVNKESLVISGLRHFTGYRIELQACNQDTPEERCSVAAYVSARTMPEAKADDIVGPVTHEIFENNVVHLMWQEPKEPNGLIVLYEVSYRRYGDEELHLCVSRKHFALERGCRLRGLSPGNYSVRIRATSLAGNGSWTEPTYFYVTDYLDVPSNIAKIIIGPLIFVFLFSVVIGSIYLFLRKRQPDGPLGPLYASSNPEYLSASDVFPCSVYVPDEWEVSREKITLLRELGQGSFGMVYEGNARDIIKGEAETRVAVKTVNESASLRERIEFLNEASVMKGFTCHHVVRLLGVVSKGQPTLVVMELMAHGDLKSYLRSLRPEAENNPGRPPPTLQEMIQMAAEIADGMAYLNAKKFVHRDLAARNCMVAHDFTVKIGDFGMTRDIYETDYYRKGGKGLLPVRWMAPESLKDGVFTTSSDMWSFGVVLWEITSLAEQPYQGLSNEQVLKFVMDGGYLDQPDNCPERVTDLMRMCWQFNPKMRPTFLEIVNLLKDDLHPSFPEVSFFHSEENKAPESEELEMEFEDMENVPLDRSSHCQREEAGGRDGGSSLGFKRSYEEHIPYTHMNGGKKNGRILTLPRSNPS

[14] = molecular target: Hepatocyte growth factor receptor (Homo sapiens, UniProt P08581); assay: Inhibition of human MET
[15] = molecular target: Platelet-derived growth factor receptor beta (Homo sapiens, UniProt P09619); assay: Inhibition of human PDGFRbeta
Sequence of Platelet-derived growth factor receptor beta (P09619 whole entry): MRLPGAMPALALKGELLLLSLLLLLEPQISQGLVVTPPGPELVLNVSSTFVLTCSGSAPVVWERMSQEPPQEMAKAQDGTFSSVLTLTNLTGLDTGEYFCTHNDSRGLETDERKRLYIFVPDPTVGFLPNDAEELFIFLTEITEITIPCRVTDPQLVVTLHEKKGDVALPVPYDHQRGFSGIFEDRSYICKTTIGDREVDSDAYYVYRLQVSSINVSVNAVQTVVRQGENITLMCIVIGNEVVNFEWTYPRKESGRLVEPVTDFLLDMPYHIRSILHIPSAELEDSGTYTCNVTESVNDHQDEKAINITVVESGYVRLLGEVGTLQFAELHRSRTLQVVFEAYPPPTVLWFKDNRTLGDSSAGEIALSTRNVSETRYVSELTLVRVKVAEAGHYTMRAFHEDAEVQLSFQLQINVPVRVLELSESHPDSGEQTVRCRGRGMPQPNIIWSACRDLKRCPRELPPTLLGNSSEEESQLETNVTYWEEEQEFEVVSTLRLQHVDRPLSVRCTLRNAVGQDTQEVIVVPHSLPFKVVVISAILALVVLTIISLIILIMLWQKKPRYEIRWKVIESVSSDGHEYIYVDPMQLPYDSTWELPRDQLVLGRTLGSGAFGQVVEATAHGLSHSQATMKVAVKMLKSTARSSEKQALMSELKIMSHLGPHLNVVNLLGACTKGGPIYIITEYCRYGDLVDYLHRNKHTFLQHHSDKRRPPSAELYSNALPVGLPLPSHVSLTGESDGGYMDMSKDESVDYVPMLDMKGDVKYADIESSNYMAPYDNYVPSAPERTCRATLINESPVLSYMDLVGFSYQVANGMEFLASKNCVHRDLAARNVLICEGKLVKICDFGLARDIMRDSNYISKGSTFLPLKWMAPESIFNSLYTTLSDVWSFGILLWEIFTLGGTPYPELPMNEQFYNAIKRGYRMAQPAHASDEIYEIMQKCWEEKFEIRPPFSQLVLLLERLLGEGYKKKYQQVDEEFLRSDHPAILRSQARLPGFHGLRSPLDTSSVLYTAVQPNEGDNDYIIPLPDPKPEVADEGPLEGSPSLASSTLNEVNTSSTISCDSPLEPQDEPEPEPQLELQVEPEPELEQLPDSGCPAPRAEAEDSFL

[16] = molecular target: Epidermal growth factor receptor (Homo sapiens, UniProt P00533); assay: Inhibition of human EGFR
Sequence of Epidermal growth factor receptor (P00533 whole entry): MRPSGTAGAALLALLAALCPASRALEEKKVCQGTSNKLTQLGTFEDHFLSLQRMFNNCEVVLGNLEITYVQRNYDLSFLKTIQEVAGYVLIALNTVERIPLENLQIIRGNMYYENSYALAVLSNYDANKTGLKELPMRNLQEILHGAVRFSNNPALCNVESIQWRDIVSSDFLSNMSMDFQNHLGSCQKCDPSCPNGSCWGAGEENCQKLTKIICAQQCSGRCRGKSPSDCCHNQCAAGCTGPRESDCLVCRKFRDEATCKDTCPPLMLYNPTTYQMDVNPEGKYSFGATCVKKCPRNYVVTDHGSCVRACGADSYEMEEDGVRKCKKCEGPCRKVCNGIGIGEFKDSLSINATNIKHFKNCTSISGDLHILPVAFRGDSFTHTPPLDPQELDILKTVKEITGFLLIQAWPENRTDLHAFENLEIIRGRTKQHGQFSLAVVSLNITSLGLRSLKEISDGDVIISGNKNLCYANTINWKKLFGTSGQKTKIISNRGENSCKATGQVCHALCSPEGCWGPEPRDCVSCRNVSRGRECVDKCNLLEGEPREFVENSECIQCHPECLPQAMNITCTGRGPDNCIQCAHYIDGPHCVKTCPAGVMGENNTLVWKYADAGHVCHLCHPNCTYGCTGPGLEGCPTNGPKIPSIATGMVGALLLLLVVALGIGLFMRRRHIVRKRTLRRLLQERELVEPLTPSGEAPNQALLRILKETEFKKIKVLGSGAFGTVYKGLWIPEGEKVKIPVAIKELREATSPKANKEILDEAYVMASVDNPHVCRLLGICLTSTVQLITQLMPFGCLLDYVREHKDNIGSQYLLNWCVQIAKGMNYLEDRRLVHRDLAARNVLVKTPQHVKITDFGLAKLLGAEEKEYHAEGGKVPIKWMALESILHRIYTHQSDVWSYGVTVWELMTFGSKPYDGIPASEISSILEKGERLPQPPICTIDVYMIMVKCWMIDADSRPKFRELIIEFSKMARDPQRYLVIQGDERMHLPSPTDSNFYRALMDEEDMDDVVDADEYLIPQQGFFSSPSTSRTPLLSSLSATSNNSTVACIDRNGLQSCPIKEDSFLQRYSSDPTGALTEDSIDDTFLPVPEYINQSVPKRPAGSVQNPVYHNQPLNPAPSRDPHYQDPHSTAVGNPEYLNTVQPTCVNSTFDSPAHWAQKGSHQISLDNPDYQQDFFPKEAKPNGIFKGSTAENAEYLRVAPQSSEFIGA

Ephrin type-B receptor 4 = molecular target: T3, Ephrin type-B receptor 4 (Homo sapiens, UniProt P54760); assay: Inhibition of human EPHB4
T3 sequence (P54760 whole entry): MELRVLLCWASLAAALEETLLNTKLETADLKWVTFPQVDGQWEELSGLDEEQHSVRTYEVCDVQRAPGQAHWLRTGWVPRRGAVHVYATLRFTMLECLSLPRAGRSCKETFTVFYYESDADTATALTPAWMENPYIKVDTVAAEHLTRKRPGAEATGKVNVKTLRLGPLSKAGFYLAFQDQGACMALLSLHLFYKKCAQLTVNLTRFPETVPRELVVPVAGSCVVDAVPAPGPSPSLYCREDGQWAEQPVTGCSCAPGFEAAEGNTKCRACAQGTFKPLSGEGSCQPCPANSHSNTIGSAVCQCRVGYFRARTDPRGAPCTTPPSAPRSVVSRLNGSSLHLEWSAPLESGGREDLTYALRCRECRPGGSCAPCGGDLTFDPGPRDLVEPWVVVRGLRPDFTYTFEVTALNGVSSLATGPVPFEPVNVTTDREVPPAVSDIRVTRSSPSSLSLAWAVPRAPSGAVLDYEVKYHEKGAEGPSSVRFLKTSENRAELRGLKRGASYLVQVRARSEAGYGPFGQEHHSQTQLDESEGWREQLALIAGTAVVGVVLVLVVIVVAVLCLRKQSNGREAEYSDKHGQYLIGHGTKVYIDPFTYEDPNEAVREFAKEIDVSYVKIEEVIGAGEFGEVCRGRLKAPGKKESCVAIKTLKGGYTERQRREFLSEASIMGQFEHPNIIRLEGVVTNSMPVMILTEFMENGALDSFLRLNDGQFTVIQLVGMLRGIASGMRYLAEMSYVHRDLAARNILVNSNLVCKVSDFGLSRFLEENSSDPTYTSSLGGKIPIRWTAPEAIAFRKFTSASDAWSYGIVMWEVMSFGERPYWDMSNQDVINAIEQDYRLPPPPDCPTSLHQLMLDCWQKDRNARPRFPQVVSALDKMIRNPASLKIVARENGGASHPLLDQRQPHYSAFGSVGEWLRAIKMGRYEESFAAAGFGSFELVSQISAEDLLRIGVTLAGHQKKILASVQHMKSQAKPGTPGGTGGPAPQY

Activity (Streptomyces coelicolor [1]): 94%
Activity (Streptomyces coelicolor [2]): 93%
Structure (SMILES): CCN(CC)Cc1cn2c3c(cccc13)C1Cc3ccccc3N1C1=C2C(=O)N(C)C1=O (stereo not drawn)
zone of inhibition at 25 µM (Streptomyces lividans [3]): 0 mm
zone of inhibition at 50 µM (Streptomyces lividans [4]): 0 mm
zone of inhibition at 100 µM (Streptomyces lividans [5]): 7.5 mm
zone of inhibition at 200 µM (Streptomyces lividans [6]): 12 mm
zone of inhibition at 400 µM (Streptomyces lividans [7]): 14 mm

IC50 [8]: 4.3 µM
Structure (SMILES): N=C(N)SCCCN1C(=O)C2=C(C1=O)n1ccc3cccc(c31)C1Cc3ccccc3N21 (stereo not drawn)

Activity (Streptomyces coelicolor [9]): 113%
Structure (SMILES): CN([C@@H](Cc1ccc(OS(=O)(=O)c2cccc3cnccc23)cc1)C(=O)N1CCN(c2ccccc2)CC1)S(=O)(=O)c1cccc2cnccc12

IC50 [10]: 7.7 µM
Structure (SMILES): O=C1C2=C(C(=O)N1CCCSC1=NCCN1)n1ccc3cccc(c31)C1Cc3ccccc3N21 (stereo not drawn)

Activity (Streptomyces coelicolor [9]): 352%
Structure (SMILES): COc1ccc(S(=O)(=O)Nc2ccccc2CN(C)C/C=C/c2ccc(Cl)cc2)cc1

IC50 [11]: 9.7 µM
IC50 [12]: 8.4 µM
IC50 [10]: 6.3 µM
IC50 [13]: 6.2 µM
IC50 (Insulin receptor): 6.3 µM
IC50 [14]: 7.4 µM
IC50 [15]: 6.7 µM
IC50 [16]: 9.9 µM
IC50 (Ephrin type-B receptor 4): 3.9 µM
Structure (SMILES): CNC(=N)SCCCn1c(=O)c2c(c1=O)n1c3ccccc3cc1c1cccc3ccn2c31

IC50 [13]: 6.9 µM
Structure (SMILES): C=CCNC(=N)SCCCN1C(=O)C2=C(C1=O)n1ccc3cccc(c31)C1Cc3ccccc3N21 (stereo not drawn)

Activity (Streptomyces coelicolor [1]): 206%
Activity (Streptomyces coelicolor [2]): 89%
Structure (SMILES): CN1C(=O)C(c2c[nH]c3ccccc23)=C(c2c[nH]c3ccccc23)C1=O

— ChEMBL document CHEMBL1151764, “Search for inhibitors of bacterial and human protein kinases among derivatives of diazepines[1,4] annelated with maleimide and indole cycles” (J Med Chem, 2008)
